pEC50, pIC50: −log10 of the molar value. Calls of active or inactive are those of the source. The calls are words filed in the database; no cut-off is given here.
Columns and labels:
[1] = test system: PC-3; assay: Antiproliferative activity against human PC3 cells at 4 uM after 48 hrs by MTT assay; type: functional; details: PC-3, 48 h
Method in brief: (§1)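 Epithelial cancer lines came from ATCC and were seeded the day before in complete medium: PC-3, SkOV3 and A549 at 3,000/well; MiaPaCa-2 and BxPC-3 at 4,000; T-47D and MDA-MB-468 at 5,000. Medium was switched to 0.5% FBS just before exposure to 4 μM. Read-out was MTT (4 h, 37 °C), SDS/HCl solubilisation, A595 minus cell-free blank. Growth inhibition was taken versus DMSO (≤0.1% v/v) controls, ≥2 experiments in triplicate.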

[2] = test system: T47D; assay: Antiproliferative activity against human T47D cells at 4 uM after 48 hrs by MTT assay; type: functional; method in brief: as §1
[3] = target: T1, Retinoic acid receptor RXR-alpha (Mus musculus, UniProt P28700); assay: Transactivation of Gal4-LBD fused mouse RXRalpha (218 to 467) transfected in african green monkey CV1 cells assessed as luciferase activity at after 6 hrs by Dual-light chemiluminescent assay; type: cell-based, CV-1
T1 sequence (P28700 whole entry): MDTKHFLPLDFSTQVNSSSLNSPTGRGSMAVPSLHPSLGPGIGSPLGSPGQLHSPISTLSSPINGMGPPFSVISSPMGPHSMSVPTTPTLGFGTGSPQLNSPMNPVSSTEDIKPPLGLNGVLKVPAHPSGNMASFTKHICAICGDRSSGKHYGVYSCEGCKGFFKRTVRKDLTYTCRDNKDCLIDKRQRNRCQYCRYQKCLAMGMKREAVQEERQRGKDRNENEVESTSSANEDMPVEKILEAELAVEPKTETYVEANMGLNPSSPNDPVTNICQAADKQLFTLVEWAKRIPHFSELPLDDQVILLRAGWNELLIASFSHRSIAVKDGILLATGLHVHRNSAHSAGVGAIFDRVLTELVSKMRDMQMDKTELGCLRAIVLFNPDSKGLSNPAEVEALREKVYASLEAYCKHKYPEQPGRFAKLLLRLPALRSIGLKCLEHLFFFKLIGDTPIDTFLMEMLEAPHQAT

[4] = test system: BXPC-3; assay: Antiproliferative activity against human BxPC3 cells at 4 uM after 48 hrs by MTT assay; type: functional; details: BXPC-3, 48 h; method in brief: as §1
[5] = test system: MIA PaCa-2; assay: Antiproliferative activity against human MIAPaCa2 cells at 4 uM after 48 hrs by MTT assay; type: functional; details: MIA PaCa-2, 48 h; method in brief: as §1
[6] = target: T2, Retinoic acid receptor gamma (Homo sapiens) (UniProt P13631); assay: Inhibition of transactivation activity of Gal4-LBD fused human RARgamma (178 to 454) transfected in atRA-stimulated african green monkey CV1 cells at 4 uM after 20 hrs by Dual-light chemiluminescent assay; details: CV-1
T2 sequence (whole entry): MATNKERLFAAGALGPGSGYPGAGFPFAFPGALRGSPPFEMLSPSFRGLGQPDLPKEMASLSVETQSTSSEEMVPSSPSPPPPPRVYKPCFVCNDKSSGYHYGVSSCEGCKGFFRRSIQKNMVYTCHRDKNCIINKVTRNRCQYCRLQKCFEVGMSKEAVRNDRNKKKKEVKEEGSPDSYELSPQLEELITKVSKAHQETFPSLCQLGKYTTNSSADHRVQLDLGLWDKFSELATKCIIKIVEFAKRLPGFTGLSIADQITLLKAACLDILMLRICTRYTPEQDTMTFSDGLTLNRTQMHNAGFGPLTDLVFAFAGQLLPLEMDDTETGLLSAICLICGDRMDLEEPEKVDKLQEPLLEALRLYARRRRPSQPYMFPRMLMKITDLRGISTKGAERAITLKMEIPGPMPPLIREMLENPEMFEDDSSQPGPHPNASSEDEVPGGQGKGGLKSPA

[7] = test system: A549; assay: Antiproliferative activity against human A549 cells at 4 uM after 72 hrs by MTT assay; type: functional; details: A549, 72 h; method in brief: as §1
[8] = target: T3, Retinoic acid receptor alpha (Homo sapiens) (UniProt P10276); assay: Transactivation of Gal4-LBD fused human RARalpha (156 to 454) transfected in african green monkey CV1 cells assessed as luciferase activity at 2 uM after 6 hrs by Dual-light chemiluminescent assay; type: cell-based; details: CV-1
T3 sequence (whole entry): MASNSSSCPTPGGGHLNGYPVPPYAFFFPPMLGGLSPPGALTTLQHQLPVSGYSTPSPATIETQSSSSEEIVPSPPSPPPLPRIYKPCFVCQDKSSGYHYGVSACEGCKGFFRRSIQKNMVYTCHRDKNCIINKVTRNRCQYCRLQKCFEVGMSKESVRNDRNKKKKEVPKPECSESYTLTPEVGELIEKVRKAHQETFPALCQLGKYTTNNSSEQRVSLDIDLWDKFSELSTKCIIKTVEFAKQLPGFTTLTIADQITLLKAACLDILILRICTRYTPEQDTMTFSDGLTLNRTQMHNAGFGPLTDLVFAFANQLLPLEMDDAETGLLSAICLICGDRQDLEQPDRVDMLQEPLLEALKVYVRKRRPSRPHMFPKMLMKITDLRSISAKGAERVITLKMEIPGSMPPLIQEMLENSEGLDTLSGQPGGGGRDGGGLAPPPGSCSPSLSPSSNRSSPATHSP

[9] = test system: SK-OV-3; assay: Antiproliferative activity against human SKOV3 cells at 4 uM after 48 hrs by MTT assay; type: functional; details: SK-OV-3, 48 h; method in brief: as §1
[10] = test system: Jurkat; assay: Antiproliferative activity against human Jurkat T cells after 48 hrs by MTT assay
[11] = target: T4, Retinoic acid receptor beta (Homo sapiens) (UniProt P10826); assay: Transactivation of Gal4-LBD fused human RARbeta (169 to 448) transfected in african green monkey CV1 cells assessed as luciferase activity at 2 uM after 6 hrs by Dual-light chemiluminescent assay; type: cell-based; details: CV-1
T4 sequence (whole entry): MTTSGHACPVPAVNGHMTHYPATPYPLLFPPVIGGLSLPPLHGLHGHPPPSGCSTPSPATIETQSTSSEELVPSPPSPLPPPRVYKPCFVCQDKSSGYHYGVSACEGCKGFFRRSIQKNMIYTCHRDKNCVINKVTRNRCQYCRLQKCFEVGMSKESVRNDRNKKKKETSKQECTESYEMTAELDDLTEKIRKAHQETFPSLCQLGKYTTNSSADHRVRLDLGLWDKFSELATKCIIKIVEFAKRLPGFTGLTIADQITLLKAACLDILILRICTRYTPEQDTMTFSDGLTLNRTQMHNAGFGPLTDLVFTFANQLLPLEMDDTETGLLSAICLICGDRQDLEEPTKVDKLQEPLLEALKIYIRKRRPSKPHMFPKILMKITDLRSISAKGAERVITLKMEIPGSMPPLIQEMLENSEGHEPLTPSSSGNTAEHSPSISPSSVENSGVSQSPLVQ
Method in brief: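 Transfected CV-1 cells carried Gal4-LBD constructs: hRARα 156–462, hRARβ 169–448, hRARγ 178–454 or mRXRα 218–467. Transfection used 10 ng Gal4-LBD, 100 ng UAS-luciferase and 25 ng β-gal vector. After 16 h the medium was changed to 5% charcoal-treated FBS. Cells were stimulated with 2 μM analog for 6 h (RARα, RARβ, RXRα) or 20 h (RARγ). Reference agonists were 1 μM atRA (RARα) and 1 μM 9cRA (RXRα). Luciferase and β-galactosidase were read by chemiluminescence.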

[12] = target: T3, Retinoic acid receptor alpha (Homo sapiens); assay: Inhibition of transactivation activity of Gal4-LBD fused human RARalpha (156 to 454) transfected in atRA-stimulated african green monkey CV1 cells at 4 uM after 6 hrs by Dual-light chemiluminescent assay; type: cell-based; details: CV-1
Method in brief: (§2)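 Gal4 DBD (1–147) was fused to hRARα (156–462) or hRARβ (169–448) LBD. CV-1 cells (20,000/well) were co-transfected with 10 ng Gal4-LBD, 100 ng UAS-luciferase and 25 ng β-gal vector. After 16 h the medium was replaced with medium containing 5% charcoal-treated FBS. Cells got atRA plus test compound at 10-, 40- or 200-fold excess (0.2, 0.8, 4 μM) for 6 h. Luciferase and β-galactosidase were read by chemiluminescence.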

[13] = test system: MDA-MB-468; assay: Antiproliferative activity against human MDA-MB-468 cells at 4 uM after 48 hrs by MTT assay; type: functional; details: MDA-MB-468, 48 h; method in brief: as §1
[14] = target: T3, Retinoic acid receptor alpha (Homo sapiens); assay: Inhibition of transactivation activity of Gal4-LBD fused human RARalpha (156 to 454) transfected in atRA-stimulated african green monkey CV1 cells at 0.2 uM after 6 hrs by Dual-light chemiluminescent assay; type: cell-based; method in brief: as §2
[15] = target: T4, Retinoic acid receptor beta (Homo sapiens); assay: Inhibition of transactivation activity of Gal4-LBD fused human RARbeta (169 to 448) transfected in atRA-stimulated african green monkey CV1 cells at 4 uM after 6 hrs by Dual-light chemiluminescent assay; type: cell-based; details: CV-1; method in brief: as §2
[16] = test system: Jurkat; assay: Induction of apoptosis in human Jurkat T cells assessed as induction of DEVDase activity at 1 uM after 4 hrs by fluorescence assay; type: functional, cell-based
Method in brief: (§3)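 Jurkat cells (40,000/well, 10^6 cells/mL, RPMI with 0.5% FBS) were treated for 4 h; controls got 0.1% DMSO. Lysis was in CE buffer (PIPES pH 7, NP-40, cytochalasin B, protease inhibitors) for 30 min at 4 °C. Lysates were mixed with 2x caspase buffer (HEPES pH 7.4, CHAPS, sucrose) holding 100 μM Ac-DEVD-AFC and incubated at 37 °C for 30 min. AFC was read every 2 min, ex 390/em 510 nm.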

[17] = test system: Jurkat; assay: Antiproliferative activity against human Jurkat T cells at 2 uM after 48 hrs by MTT assay; type: functional, cell-based
Method in brief: (§4)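 Jurkat T cells were resuspended at 10^5 cells/mL in RPMI with 0.5% FBS (10,000/well) and seeded immediately before dosing at 62.5 nM–2 μM for two days. Viability was read by MTT (4 h, 37 °C), formazan dissolved in 10% SDS/10 mM HCl, A595 with cell-free background subtracted. Values are relative to DMSO controls (≤0.1% v/v); at least two experiments in triplicate.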

[18] = test system: Jurkat; assay: Antiproliferative activity against human Jurkat T cells at 62.5 nM after 48 hrs by MTT assay; type: functional, cell-based; method in brief: as §4
[19] = test system: Jurkat; assay: Induction of apoptosis in human Jurkat T cells assessed as induction of DEVDase activity at 4 uM after 4 hrs by fluorescence assay; type: functional, cell-based; method in brief: as §3

Structure (SMILES) | pEC50 [3] | Activity [6] | Activity [8] | pIC50 [10] | Activity [11] | inhibition [12] [%] | inhibition ([14]; CV-1, 0.2 uM) | Activity [15] | inhibition ([14]; CV-1, 4 uM, in the assay text read “at 4 uM” for “at 0.2 uM”) [%] | inhibition at 4 µM [1] [%] | inhibition at 4 µM [2] [%] | inhibition at 4 µM [4] [%] | inhibition at 4 µM [5] [%] | inhibition at 4 µM [7] [%] | inhibition at 4 µM [9] [%] | inhibition at 4 µM [13] [%] | Activity [16] | Activity [17] | Activity [18] | Activity [19]
COCCOCOc1cc(C)c(-c2ccc(/C=C/C(=O)O)cc2Cl)cc1C12CC3CC(CC(C3)C1)C2 | 6.22 | inactive | inactive | 5.73 | inactive | 27 | inactive | inactive | – | 72 | 29.1 | 45.8 | 63.3 | 51.1 | 80.1 | 42 | – | – | – | –
Cc1cc(O)c(C23CC4CC(CC(C4)C2)C3)cc1-c1ccc2cc(C(=O)O)ccc2c1Cl | – | inactive | inactive | 6.36 | inactive | 27 | inactive | inactive | – | 97.7 | 55.8 | 94.7 | 91.5 | 88.1 | 87 | 59.2 | Active | – | – | –
Cc1cc(O)c(C23CC4CC(CC(C4)C2)C3)cc1-c1ccc(/C=C/C(=O)O)cc1Cl | 6.24 | inactive | inactive | 5.85 | inactive | – | inactive | inactive | – | 68.7 | 24.2 | 36 | 26.3 | 23.7 | 65.1 | 24.9 | – | – | inactive | –
COCCOCOc1ccc(C(=O)/C=C/c2ccc(C(=O)O)cc2)cc1C12CC3CC(CC(C3)C1)C2 | – | Active | inactive | 6.54 | inactive | – | – | Active | 90 | 92.1 | 50.6 | 96.6 | 74.9 | 42.1 | 61.5 | 72.4 | Active | – | – | Active

Further lines, with some results ahead:

pEC50 [3] | Activity [6] | Activity [8] | pIC50 [10] | Activity [11] | inhibition [12] [%] | inhibition ([14]; CV-1, 0.2 uM) | Activity [15] | inhibition ([14]; CV-1, 4 uM, in the assay text read “at 4 uM” for “at 0.2 uM”) [%] | Structure (SMILES) | inhibition at 4 µM [1] [%] | inhibition at 4 µM [2] [%] | inhibition at 4 µM [4] [%] | inhibition at 4 µM [5] [%] | inhibition at 4 µM [7] [%] | inhibition at 4 µM [9] [%] | inhibition at 4 µM [13] [%] | Activity [16] | Activity [17] | Activity [18] | Activity [19]
– | inactive | inactive | – | inactive | – | inactive | inactive | – | Cc1cc(O)c(C23CC4CC(CC(C4)C2)C3)cc1-c1ccc(CC(=O)O)cc1Cl | 66.7 | 29.1 | 49.2 | 26.8 | 15.9 | 30.3 | 11.1 | – | Active | inactive | –
– | – | inactive | 7.09 | inactive | – | – | – | – | C/C(=C/c1ccc(C(=O)O)cc1)c1ccc(O)c(C23CC4CC(CC(C4)C2)C3)c1 | 92.3 | 62.7 | 95.7 | 76.1 | 79 | 67 | 76.7 | Active | – | – | Active
